Calls of active or inactive are those of the source. The rule behind the calls is not given here.
What was measured:
Raji [1] = test: Induction of apoptosis in human Raji cells assessed as viable cells at 5 uM measured after 15 mins by Annexin-V-APC staining-based flow cytometric analysis (reference value: 97.5 %); assay type: functional; settings: Homo sapiens, Raji, 0.25 h; read-out: Activity
Ramos [2] = test: Cell cycle arrest in human Ramos cells assessed as accumulation at G0/G1 phase at 5 uM measured after 48 hrs by propidium iodide/RNase staining based flow cytometric analysis (reference value: 37.66 %); assay type: functional
Raji [3] = test: Induction of apoptosis in human Raji cells assessed as early apoptotic cells at 0.1 uM measured after 15 mins by Annexin-V-APC staining-based flow cytometric analysis (reference value: 0.021 %); assay type: functional
Raji [4] = test: Induction of apoptosis in human Raji cells assessed as early apoptotic cells at 5 uM measured after 15 mins by Annexin-V-APC staining-based flow cytometric analysis (reference value: 0.021 %); assay type: functional
Raji [5] = test: Induction of apoptosis in human Raji cells assessed as necrotic cells at 1 uM measured after 15 mins by Annexin-V-APC staining-based flow cytometric analysis (reference value: 1.87 %); assay type: functional
Raji [6] = test: Cell cycle arrest in human Raji cells assessed as accumulation at S phase at 0.1 uM measured after 48 hrs by propidium iodide/RNase staining based flow cytometric analysis (reference value: 33.18 %); assay type: functional
Ramos [7] = test: Induction of apoptosis in human Ramos cells assessed as early apoptotic cells at 1 uM measured after 15 mins by Annexin-V-APC staining-based flow cytometric analysis (reference value: 0.14 %); assay type: functional
Ramos [8] = test: Induction of apoptosis in human Ramos cells assessed as late apoptotic cells at 0.1 uM measured after 15 mins by Annexin-V-APC staining-based flow cytometric analysis (reference value: 1.85 %); assay type: functional
Ramos [9] = test: Induction of apoptosis in human Ramos cells assessed as necrotic cells at 0.1 uM measured after 15 mins by Annexin-V-APC staining-based flow cytometric analysis (reference value: 1.50 %); assay type: functional
Raji [10] = test: Induction of apoptosis in human Raji cells assessed as necrotic cells at 3 uM measured after 15 mins by Annexin-V-APC staining-based flow cytometric analysis (reference value: 1.87 %); assay type: functional
Raji [11] = test: Induction of apoptosis in human Raji cells assessed as viable cells at 1 uM measured after 15 mins by Annexin-V-APC staining-based flow cytometric analysis (reference value: 97.5 %); assay type: functional; settings: 0.25 h, read-out: Activity
Ramos [12] = test: Cell cycle arrest in human Ramos cells assessed as accumulation at S phase at 1 uM measured after 48 hrs by propidium iodide/RNase staining based flow cytometric analysis (reference value: 56.35 %); assay type: functional
Ramos [13] = test: Cell cycle arrest in human Ramos cells assessed as accumulation at G2/M phase at 0.1 uM measured after 48 hrs by propidium iodide/RNase staining based flow cytometric analysis (reference value: 5.98 %); assay type: functional
[14] = target: T1, Tyrosine-protein kinase BTK (Homo sapiens, UniProt Q06187); test: Inhibition of human recombinant full length N-terminal His tagged BTK expressed in baculovirus infected Sf9 cells using poly (Glu,Tyr) 4:1 as substrate measured after 60 mins in presence of ATP by ADP-Glo kinase assay
Raji [15] = test: Cell cycle arrest in human Raji cells assessed as accumulation at G2/M phase at 1 uM measured after 48 hrs by propidium iodide/RNase staining based flow cytometric analysis (reference value: 18.14 %); assay type: functional
Ramos [16] = test: Induction of apoptosis in human Ramos cells assessed as necrotic cells at 3 uM measured after 15 mins by Annexin-V-APC staining-based flow cytometric analysis (reference value: 1.50 %); assay type: functional
Raji [17] = test: Induction of apoptosis in human Raji cells assessed as late apoptotic cells at 5 uM measured after 15 mins by Annexin-V-APC staining-based flow cytometric analysis (reference value: 0.57 %); assay type: functional
Ramos [18] = test: Induction of apoptosis in human Ramos cells assessed as necrotic cells at 1 uM measured after 15 mins by Annexin-V-APC staining-based flow cytometric analysis (reference value: 1.50 %); assay type: functional
[19] = target: T1, Tyrosine-protein kinase BTK; test: Inhibition of BTK in anti-IgM-stimulated human Raji cells assessed as decrease in auto-phosphorylation at Y223 residue at 5 uM after 48 hrs by Western blot analysis; assay type: cell-based
Method in brief: (§1)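 Cells were stimulated with anti-IgM and exposed to serial dilutions for 48 h. Lysis was in 2× Laemmli buffer with 2.5% β-mercaptoethanol at 4 °C for 15 min, then boiling for 5 min. Proteins were separated on 10% SDS-PAGE and moved to nitrocellulose. Blots were probed overnight (12–18 h, 4 °C) with phospho-BTK Tyr223, phospho-PLCγ2 Tyr1217 and β-actin antibodies (1:1000), then anti-rabbit HRP, with chemiluminescent detection.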

Ramos [20] = test: Cell cycle arrest in human Ramos cells assessed as accumulation at G2/M phase at 1 uM measured after 48 hrs by propidium iodide/RNase staining based flow cytometric analysis (reference value: 5.98 %); assay type: functional
[21] = target: T1, Tyrosine-protein kinase BTK; test: Inhibition of BTK in anti-IgM-stimulated human Raji cells assessed as decrease in auto-phosphorylation at Y223 residue after 48 hrs by Western blot analysis; assay type: cell-based; method in brief: as §1
Ramos [22] = test: Induction of apoptosis in human Ramos cells assessed as necrotic cells at 5 uM measured after 15 mins by Annexin-V-APC staining-based flow cytometric analysis (reference value: 1.50 %); assay type: functional
Ramos [23] = test: Induction of apoptosis in human Ramos cells assessed as late apoptotic cells at 5 uM measured after 15 mins by Annexin-V-APC staining-based flow cytometric analysis (reference value: 1.85 %); assay type: functional
[24] = target: Tyrosine-protein kinase BTK (Homo sapiens, UniProt Q06187, C481S); test: Inhibition of human recombinant full length N-terminal His tagged BTK C481S mutant expressed in baculovirus infected Sf9 cells using poly (Glu,Tyr) 4:1 as substrate measured after 60 mins in presence of ATP by ADP-Glo kinase assay
Ramos [25] = test: Induction of apoptosis in human Ramos cells assessed as early apoptotic cells at 0.1 uM measured after 15 mins by Annexin-V-APC staining-based flow cytometric analysis (reference value: 0.14 %); assay type: functional
Ramos [26] = test: Induction of apoptosis in human Ramos cells assessed as early apoptotic cells at 3 uM measured after 15 mins by Annexin-V-APC staining-based flow cytometric analysis (reference value: 0.14 %); assay type: functional
Raji [27] = test: Induction of apoptosis in human Raji cells assessed as necrotic cells at 5 uM measured after 15 mins by Annexin-V-APC staining-based flow cytometric analysis (reference value: 1.87 %); assay type: functional
Raji [28] = test: Antiproliferative activity against human Raji cells measured after 72 hrs by CCK-8 assay; assay type: functional, cell-based
Method in brief: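 Ramos or Raji cells in RPMI-1640 with 10% FBS and 1% penicillin-streptomycin at 37 °C, 5% CO2. Seeded at 2000–3000 cells/well one day before compound addition. Exposure 72 h, then CCK-8 with absorbance at 450 nm. […] Single-point inhibition at 40 µM reported as mean ± standard deviation.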

Raji [29] = test: Cell cycle arrest in human Raji cells assessed as accumulation at G0/G1 phase at 0.1 uM measured after 48 hrs by propidium iodide/RNase staining based flow cytometric analysis (reference value: 48.68 %); assay type: functional
Raji [30] = test: Cell cycle arrest in human Raji cells assessed as accumulation at S phase at 5 uM measured after 48 hrs by propidium iodide/RNase staining based flow cytometric analysis (reference value: 33.18 %); assay type: functional

T1 sequence (Q06187 whole entry): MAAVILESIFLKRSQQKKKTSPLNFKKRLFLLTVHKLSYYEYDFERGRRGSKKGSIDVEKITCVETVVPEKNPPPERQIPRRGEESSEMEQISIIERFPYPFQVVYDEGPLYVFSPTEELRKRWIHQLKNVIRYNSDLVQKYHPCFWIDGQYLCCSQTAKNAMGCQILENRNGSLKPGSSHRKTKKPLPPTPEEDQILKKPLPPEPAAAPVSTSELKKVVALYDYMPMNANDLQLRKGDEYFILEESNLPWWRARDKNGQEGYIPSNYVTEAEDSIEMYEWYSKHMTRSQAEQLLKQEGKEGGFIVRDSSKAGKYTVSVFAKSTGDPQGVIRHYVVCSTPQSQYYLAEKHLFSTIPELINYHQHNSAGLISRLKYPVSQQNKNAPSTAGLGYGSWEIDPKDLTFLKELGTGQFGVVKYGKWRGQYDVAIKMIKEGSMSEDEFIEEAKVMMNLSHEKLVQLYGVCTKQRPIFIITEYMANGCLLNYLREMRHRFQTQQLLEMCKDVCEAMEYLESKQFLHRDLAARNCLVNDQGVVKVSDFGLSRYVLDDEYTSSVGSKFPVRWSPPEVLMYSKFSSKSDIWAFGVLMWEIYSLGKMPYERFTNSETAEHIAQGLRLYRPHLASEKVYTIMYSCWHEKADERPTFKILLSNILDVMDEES
Sequence of Tyrosine-protein kinase BTK (Homo sapiens, UniProt Q06187, C481S) (Q06187 2-659 C481S limits assumed): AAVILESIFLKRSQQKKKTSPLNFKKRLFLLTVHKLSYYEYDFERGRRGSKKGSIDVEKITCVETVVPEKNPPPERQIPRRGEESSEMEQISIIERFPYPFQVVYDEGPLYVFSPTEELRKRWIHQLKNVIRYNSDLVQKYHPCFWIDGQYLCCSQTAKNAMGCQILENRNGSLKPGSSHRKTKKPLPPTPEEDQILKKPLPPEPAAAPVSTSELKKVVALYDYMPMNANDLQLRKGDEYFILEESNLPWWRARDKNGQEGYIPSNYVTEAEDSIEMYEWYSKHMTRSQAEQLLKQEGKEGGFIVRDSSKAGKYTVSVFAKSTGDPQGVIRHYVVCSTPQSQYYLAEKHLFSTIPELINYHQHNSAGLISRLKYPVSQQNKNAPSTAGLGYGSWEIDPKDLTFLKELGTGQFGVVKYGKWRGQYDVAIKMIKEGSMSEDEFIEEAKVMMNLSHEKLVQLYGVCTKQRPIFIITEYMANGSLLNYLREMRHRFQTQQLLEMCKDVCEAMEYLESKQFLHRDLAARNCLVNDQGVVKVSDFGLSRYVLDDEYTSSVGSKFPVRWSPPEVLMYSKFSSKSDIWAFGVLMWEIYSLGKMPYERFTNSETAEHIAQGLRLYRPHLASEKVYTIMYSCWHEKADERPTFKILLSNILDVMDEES

For `CN1CCN(c2ccc(Nc3nc(-c4cccc(NC(=O)c5ccc(F)c(Cl)c5)c4)sc3C(N)=O)cc2)CC1`, the viability at 5 µM (Raji [1]) was 0.15%, the Activity (Ramos [2]) was 83.68% and the Activity (Raji [3]) was 0.01%. For the same compound, the Activity (Raji [4]) was 0.091%, the Activity (Raji [5]) was 1.88% and the Activity (Raji [6]) was 33.63%. For the same compound, the Activity (Ramos [7]) was 0.051%, the Activity (Ramos [8]) was 1.88% and the Activity (Ramos [9]) was 1.61%. The Activity (Raji [10]) was 2.91%, the viability at 1 µM (Raji [11]) was 97.6% and the Activity (Ramos [12]) was 33.13%. It also gave an Activity (Ramos [13]) of 8.33%, an IC50 [14] of 90 nM and an Activity (Raji [15]) of 24.53%. For the same compound, the Activity (Ramos [16]) was 6.17%, the Activity (Raji [17]) was 67.7% and the Activity (Ramos [18]) was 2.04%. The inhibition [19] was “Active”, the Activity (Ramos [20]) was 11.39% and the inhibition [21] was “Dose-dependent effect”. For the same compound, the Activity (Ramos [22]) was 25.7%, the Activity (Ramos [23]) was 72.4% and the IC50 [24] was 61 nM. For the same compound, the Activity (Ramos [25]) was 0.072%, the Activity (Ramos [26]) was 0.052% and the Activity (Raji [27]) was 32%. It also gave an IC50 (Raji [28]) of 6230 nM, an Activity (Raji [29]) of 47.04% and an Activity (Raji [30]) of 1.26%.
